# Screening results as filed in PubChem BioAssay.
# Shown are actives, neighbours in structure and some others; about 1.6% of the full set was active somewhere.
# PG9 Ab binder = binds the HIV-1 gp120 antibody PG9; inhibition, % at 6.7 µM; TR-FRET gp120-PG9 antibody binding; AID 624416; hit rate 0.43% among 360,000; in the data active = inhibition above about 8.5%
# NR2E3 ag-1 = activates human photoreceptor nuclear receptor NR2E3; inhibition of corepressor binding, % at 4.78 µM; Q9Y5X4; GST-NR2E3/biotin-RetCOR TR-FRET, 1536-well; hit rate 0.12% among 320,000;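 active = percent inhibition above the cutoff of mean plus 3 SD of all tested compounds, set per screening campaign, cut at about 20% in these data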;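 note: 0% = DMSO wells and 100% = biotin wells as full block of FRET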
#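 Material: NR2E3–RetCOR corepressor complex / Incubation: Compound–protein incubation for 5 h at 4 °C / Dosing: compound at 4.8 µM, single dose / Detection: time-resolved FRET / Benchmarks: high control biotin, low control 0.6% DMSO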
# NR1D1 modulator = Rev-erb alpha (human) modulation; P20393; Rev-erbα–FITC-DNA binding, fluorescence polarization, 90 min; activity, % at 10 µM; hit rate 0.79% among 370,000;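 active = activity above about 14%, limit read from the data; passing the limit was not always enough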;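 note: 0% = DMSO wells with 35 nM protein and 100% = DMSO wells with 750 nM protein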
# PKA-R1A activ = activators of PKA-R1A complex | AID 504707 | hit rate 0.083% among 340,000 | activation, % at 11.4 µM | PKA-R1A dissociation, Cy5-IP20 fluorescence polarization; scaled: DMSO 0%, 113 µM cGMP 100% | P00514+P68181;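 active = percent activation above the mean of all tested compounds plus 3 SD, cut at about 19% in these data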;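 note: higher means more PKAc released from R1A so a rise in polarization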
# NR2E3 ag-2 = agonists of human NR2E3 nuclear receptor; Q9Y5X4; CHO-S Gal4-NCOR/VP16-NR2E3 two-hybrid, luciferase; inhibition of corepressor binding, % at 3.98 µM; hit rate 0.35% among 360,000; AID 602229;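 active = inhibition above the mean of all tested compounds plus 3 SD, cut at about 70% in these data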;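 note: 0% = DMSO with NR2E3 transfected cells and 100% = cells lacking NR2E3 construct; higher means lower luciferase signal from less NR2E3 corepressor binding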
# PKA-R2B act = activators of human PKA-R2B complex | P22694+P31323 | PKA-R2B holoenzyme dissociation, Cy5-IP20 fluorescence polarization; R2B truncated from residue 108, S112A mutant; 0% DMSO only, 100% 113 µM cGMP | activation, % at 11.4 µM | hit rate 0.079% among 340,000;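 active = activation above a cutoff set at the mean over all compounds plus 3 SD, cut at about 18% in these data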;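 note: higher means more holoenzyme dissociation and a rise in polarization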
# Target sequence (P31323 whole entry, looked up, other chains not shown, the tested form may be a part): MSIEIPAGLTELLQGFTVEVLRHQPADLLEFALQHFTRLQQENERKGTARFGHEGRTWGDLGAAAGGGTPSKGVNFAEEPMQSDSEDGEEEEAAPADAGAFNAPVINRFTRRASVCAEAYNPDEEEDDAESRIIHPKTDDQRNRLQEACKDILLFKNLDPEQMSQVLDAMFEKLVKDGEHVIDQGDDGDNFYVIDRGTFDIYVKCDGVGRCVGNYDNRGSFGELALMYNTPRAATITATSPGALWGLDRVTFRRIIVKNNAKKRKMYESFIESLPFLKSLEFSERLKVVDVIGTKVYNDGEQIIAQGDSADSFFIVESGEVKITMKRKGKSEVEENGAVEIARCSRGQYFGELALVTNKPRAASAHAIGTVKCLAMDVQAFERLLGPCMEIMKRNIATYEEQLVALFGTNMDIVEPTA
# NR2E3 ag confirm-1 = NR2E3 (human) agonism, confirmation. shares compounds with NR2E3 ag-1. cell-free NR2E3 corepressor release, TR-FRET, 5 h. activation (reported as inhibition), % at 3.98 µM. hit rate 39% among 360
# PPARg-NCOR2 ctr = PPARg-NCOR2 interaction agonism, NR2E3 counter-screen; shares compounds with NR2E3 ag-1; TR-FRET PPARg-NCOR2 coregulator interaction, biochemical; inhibition, % at 3.98 µM; hit rate 45% among 360; AID 504787; in the data active = inhibition above about 20%;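 note: 0% = DMSO vehicle and 100% = wells without protein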
# R2B FP artifact = counter-screen for PKA-R2B activators: fluorescence polarization artifacts; activation, % at 11.4 µM; shares compounds with PKA-R2B act; hit rate 6% among 270; AID 504796; FP artifact counterscreen;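 note: Cy5 labelled IP20 peptide probe with compound but no PKA protein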
# PKA-R2B confirm = confirmation of human PKA-R2B complex activators; shares compounds with PKA-R2B act; fluorescence polarization, activation; activation, % at 11.4 µM; hit rate 9% among 270; AID 504797; in the data active = activation above about 19%
# Target sequence (P31323 whole entry, looked up): as the sequence (P31323 whole entry, looked up, other chains not shown, the tested form may be a part) above
# R1A FP artifact = fluorescence polarization artifact in PKA-R1A activator counter-screen | shares compounds with PKA-R1A activ | activation, % at 11.4 µM | AID 504799 | Cy5-IP20 peptide alone, fluorescence polarization artifact counterscreen | hit rate 7% among 280;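 active = mean activation over triplicate runs exceeds the adjusted cutoff derived for the parent primary screen, cut at about 19% in these data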;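 note: no PKA protein present so any polarization rise reflects compound interference; 0% = tracer peptide mix alone and 100% = mix with added PKA catalytic subunit; higher means stronger polarization artifact and likely false positive in parent screen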
# PKA-R1A act conf = PKA-R1A complex activation, confirmation | shares compounds with PKA-R1A activ | Cy5-IP20 fluorescence polarization, PKA-R1A holoenzyme dissociation | activation, % at 11.4 µM | hit rate 9% among 280 | AID 504800;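 active = mean activation over replicate wells exceeds the adjusted hit threshold taken from the earlier primary screen, cut at about 20% in these data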;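 note: 0% = holoenzyme mix with DMSO only and 100% = cGMP-activated control wells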
# NR2E3 ag confirm-2 = NR2E3 agonism confirmed in two-hybrid assay; inhibition, % at 3.98 µM; CHO-S mammalian two-hybrid NR2E3-NCOR, luciferase luminescence; hit rate 51% among 2,300; shares compounds with NR2E3 ag-2;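 active = average inhibition above a cutoff equal to the mean inhibition of all tested compounds plus one SD, cut at about 70% in these data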;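 note: 0% = DMSO in NR2E3 cells and 100% = DMSO in cells lacking NR2E3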
# GAL4-VP16 luc = counter-screen for NR2E3 agonists: GAL4-VP16 reporter inhibitors; shares compounds with NR2E3 ag-2; CHO-S GAL4-VP16 luciferase reporter, luminescence; inhibition, % at 3.98 µM; hit rate 29% among 2,300; AID 624379;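 active = mean inhibition above a cutoff equal to the average over all tested compounds plus one standard deviation, cut at about 70% in these data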;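 note: luciferase from a UAS reporter driven by GAL4-VP16 transactivation; 0% = DMSO with VP16-transfected cells and 100% = DMSO with cells lacking VP16; higher means less reporter light so more repression of VP16 activity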
# * hit, by the source's call; · = no result given. Cut-off read from the data, not from the text of the source, unless noted: active = activation above about 20%; inactive = the rest.
SMILES,PG9 Ab binder,NR2E3 ag-1,NR1D1 modulator,PKA-R1A activ,NR2E3 ag-2,PKA-R2B act,NR2E3 ag confirm-2,GAL4-VP16 luc,others
C=C1C(=O)C(C)=C2C(=O)N3Cc4[nH]c5ccccc5c4CC3(C(=O)OC)C12 (stereo not drawn),·,·,-5,·,·,·,·,·,
CN(C)Cc1ccccc1OC(=O)N(C)C,0,4,-1,-5,-11,-7,·,·,
CC(=O)OC1CC2OC3C=C(C)CCC3(C)C1(C)C21CO1 (stereo not drawn),-1,·,-3,·,102*,·,100*,98*,
Cc1nnc2n1-c1sc(CCC(=O)N3CCOCC3)cc1C(c1ccccc1Cl)=NC2,·,·,-3,·,·,·,·,·,
CC(C)C(Br)C(=O)NC(N)=O (stereo not drawn),·,·,-6,·,·,·,·,·,
C#CCNc1ccncc1S(=O)(=O)NC(=O)NC(C)C,-3,1,-1,10,-41,20*,·,·,R2B FP artifact=2;PKA-R2B confirm=2
Oc1c(Br)cc(Br)cc1Br,0,1,0,1,7,-1,·,·,
Cn1cc(C2=C(c3cn(C4CCN(Cc5ccccn5)CC4)c4ccccc34)C(=O)NC2=O)c2ccccc21,·,·,3,·,·,·,·,·,
Cc1cc(OC(=O)c2ccco2)c2c3c(c(=O)oc2c1)CCCC3,-1,3,1,-5,93*,0,69,43,
C=C1C(=O)OC2CC(C)C3C=CC(=O)C3(C)C(O)C12 (stereo not drawn),·,·,·,-1,92*,-1,99*,41,
CC1CCC/C=C/C2CC(O)CC2C(O)/C=C/C(=O)O1 (stereo not drawn),1,2,-2,0,83*,-8,99*,56,
C[C@H]1[C@@H](OS(=O)(=O)O)C[C@@H]2C[C@H]([C@@H](O)c3cc(=O)[nH]c(=O)[nH]3)NC3=NC[C@H]1N32,·,·,·,4,101*,0,99*,82*,
COc1ccc(CC2C(=O)NC(C)C(=O)N(C)C3C(=O)N(C)C(Cc4ccc(O)c(c4)Oc4ccc(cc4)C3O)C(=O)NC(C)C(=O)NC(C)C(=O)N2C)cc1 (stereo not drawn),1,·,0,-3,102*,4,100*,100*,
Oc1c(Br)c(Br)c(Br)c(Br)c1Br,·,1,·,10,101*,5,99*,88*,
C=C1C(=O)OC2C1CCC(C)C1(O)C=CC(=O)C21C (stereo not drawn),3,·,1,-13,33,-18,·,·,
CN(Cc1cccc(-c2ccncc2)c1)C(=O)Oc1ccccc1Cc1ccccc1,·,·,·,·,81*,·,80*,79*,
CC(C)(C)NCC(O)c1cc(Cl)c(N)c(C(F)(F)F)c1 (stereo not drawn),·,·,0,·,·,·,·,·,
CC[C@H]1C2CC3[C@@H]4N(C)c5ccccc5[C@]45C[C@@H](C2C5O)N3[C@@H]1O (stereo partly drawn),·,·,0,·,·,·,·,·,
Cc1ccc(-c2cc(-c3ccc(C)cc3)[n+](-c3ccc(C(=O)O)cc3)c(-c3ccc(C)cc3)c2)cc1,2,4,-4,-3,-6,4,·,·,
CCOC(=O)c1ccccc1NC(=O)c1c(O)[nH]c(=S)[nH]c1=O,-1,6,-3,19*,2,1,·,·,R1A FP artifact=1;PKA-R1A act conf=1
COc1cccc([C@]2(O)CCCC[C@H]2CN(C)C)c1,·,·,-14,·,·,·,·,·,
COC(=O)C1=C(c2c(C)noc2C)C[C@@H]2CC[C@H]1N2C(=O)N1CCCC1,0,-2,-1,20*,15,-7,·,·,R1A FP artifact=3;PKA-R1A act conf=3
CN(Cc1cccc(-c2ccncc2)c1)C(=O)Oc1ccccc1Cl,·,·,·,·,88*,·,73*,77*,
CCC(C)[C@H]1O[C@]2(C=C[C@@H]1C)C[C@@H]1C[C@@H](C/C=C(\C)[C@@H](O[C@@H]3C[C@H](OC)[C@H](O[C@H]4C[C@H](OC)[C@@H](O)[C@H](C)O4)[C@H](C)O3)[C@@H](C)/C=C/C=C3\CO[C@@H]4[C@H](O)C(C)=C[C@@H](C(=O)O1)[C@]34O)O2 (stereo partly drawn),·,·,-4,·,·,·,·,·,
COC(=O)C1=C[C@H]([C@@H](C)[C@H](OC)c2ccccc2Br)[C@@H]2[C@H]1c1ccccc1N2C,·,·,7,·,·,·,·,·,
SMILES,PG9 Ab binder,NR2E3 ag-1,NR1D1 modulator,PKA-R1A activ,NR2E3 ag-2,PKA-R2B act,NR2E3 ag confirm-2,GAL4-VP16 luc,others
c1ccc(-c2ccc(CN3Cc4ccccc4-n4nncc4C3)cc2)cc1,-1,·,-4,-11,59,-12,83*,60,
FC(F)OC(F)(F)C(F)Cl (stereo not drawn),·,·,-2,·,·,·,·,·,
O=c1oc2ccccc2c(O)c1C(c1ccc([N+](=O)[O-])cc1)c1c(O)c2ccccc2oc1=O,0,·,-5,-2,10,-11,·,·,
CCOC(=O)[C@]12Cc3cc(Cl)ccc3[C@H]1N(C1CCCCC1)C(=O)c1cc(OC)ccc12,1,·,1,·,100*,·,99*,78*,
Cc1nc2c(=O)n(C)c(=O)nc-2n(C)n1,-2,38*,-26,1,114*,14,100*,98*,NR2E3 ag confirm-1=40*;PPARg-NCOR2 ctr=64*
O=C1C(=O)c2cccc3cccc1c23,0,0,-4,0,2,0,·,·,
C[C@H]1CCC[C@@H](O)CCC/C=C/c2cc(O)cc(O)c2C(=O)O1,-1,3,-3,-4,25,0,·,·,
Cc1nc2cc(OC(=O)N(C)Cc3cccc(-c4ccncc4)c3)ccc2s1,·,·,·,·,67,·,62,54,
